From ChEMBL document CHEMBL3098021, “New anti-inflammatory cembranoid diterpenoids from the Vietnamese soft coral Lobophytum crassum” (Bioorg Med Chem Lett, 2014)

Key:
[1] = tested on: HepG2; assay: Inhibition of TNF-alpha-induced iNOS mRNA expression in human HepG2 cells preincubated for 1 hr followed by TNF-alpha challenge measured after 6 hrs by RT-PCR analysis; type: functional, cell-based
[2] = tested on: HepG2; assay: Inhibition of TNF-alpha-induced COX2 mRNA expression in human HepG2 cells preincubated for 1 hr followed by TNF-alpha challenge measured after 6 hrs by RT-PCR analysis; type: functional, cell-based
[3] = tested on: HepG2; assay: (§1) Inhibition of TNF-alpha-induced NF-kappaB transcriptional activation in human HepG2 cells preincubated for 1 hr followed by TNF-alpha challenge measured after 1 hr by luciferase reporter gene assay; type: cell-based
Method in brief: (§2)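 HepG2 cells were transfected with an NF-κB-responsive firefly luciferase reporter plasmid (minimal CMV promoter plus tandem NF-κB response elements) and stimulated with 10 ng/mL TNFα. Compounds were tested across a concentration range, with a DMSO vehicle control and sulfasalazine (1.0 µM) as positive control. Luciferase activity was read out, data are mean ± SD (n = 3), and IC50 was derived from the dose–response.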

[4] = as §1; type: cell-based; method in brief: as §2

In the case of C/C1=C\[C@@H]2O[C@@H](O)[C@@]3(C)O[C@@]23CC/C(C)=C/CC[C@](C)(O)[C@H](O)CC1, the inhibition [1] is reported as “Dose-dependent effect”, the inhibition [2] is reported as “Dose-dependent effect” and the inhibition [3] is reported as “Dose-dependent effect”. It also gave an IC50 [4] of 6.63 µM.

C=C1CO[C@H]2/C=C(\C)CC[C@@H](O)[C@@](C)(O)C/C=C/[C@@](C)(O)CC[C@@]12O showed an IC50 [4] greater than 20 µM.

For C/C1=C\[C@@H]2O[C@@H](O)[C@@]3(C)O[C@@]23CC/C(C)=C/CC[C@](C)(O)[C@@H](O)CC1, the inhibition [1] was “Dose-dependent effect”, the inhibition [2] was “Dose-dependent effect” and the inhibition [3] was “Dose-dependent effect”. It also gave an IC50 [4] of 6.3 µM.

With C=C1CO[C@H]2/C=C(\C)CC[C@@H](O)[C@@](C)(O)C/C=C/[C@](C)(O)CC[C@@]12O the IC50 [4] was greater than 20 µM.

In the case of O=C(O)c1cc(/N=N/c2ccc(S(=O)(=O)Nc3ccccn3)cc2)ccc1O [SULFASALAZINE], the IC50 [4] is reported as 0.9 µM.
